Source: PubChem (Johns Hopkins Ion Channel Center)
RGS4 act – RGS4 potentiators or activators, primary screen, cell-based, HEK293 M3R inducible RGS4, calcium flux | 310,000 tested, 0.92% active | B-score at 10 µM | carbachol calcium flux Fluo4; hits give low values;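 active = B-score of the integrated calcium signal more than 4 SD below the library mean, with starting fluorescence not abnormally high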;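 note: negative B-score means reduced calcium response which marks RGS4 activation or potentiation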
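System: HEK293 FlpIn-TREx cells, stable M3R, doxycycline-inducible RGS4. Timing: overnight RGS4 induction, 30 min dye load 37 °C, 20 min compound RT. Also added: carbachol, ECmax concentration. Measured by: Fluo4 fluorescence kinetic imaging of calcium. Evaluation: integrated calcium ratio converted to B score.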
MrgX1 PAM – positive allosteric modulators of MrgX1, primary screen, HEK293 cells, Fluo-4 calcium flux. Mas-related G-protein coupled receptor member X1 (Homo sapiens), Q96LB2. B-score at 10 µM. 310,000 tested, 0.63% active. AID 588675, 2011. FDSS; hits give high values;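 active = plate-corrected calcium response at least 3 library SD above typical, normal starting fluorescence, not activating the receptor alone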;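 note: compound read alongside a low EC10 to EC30 dose of BAM8-22 agonist; peak minus trough fluorescence over baseline measured at the second addition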
Target sequence (Q96LB2 whole entry, looked up): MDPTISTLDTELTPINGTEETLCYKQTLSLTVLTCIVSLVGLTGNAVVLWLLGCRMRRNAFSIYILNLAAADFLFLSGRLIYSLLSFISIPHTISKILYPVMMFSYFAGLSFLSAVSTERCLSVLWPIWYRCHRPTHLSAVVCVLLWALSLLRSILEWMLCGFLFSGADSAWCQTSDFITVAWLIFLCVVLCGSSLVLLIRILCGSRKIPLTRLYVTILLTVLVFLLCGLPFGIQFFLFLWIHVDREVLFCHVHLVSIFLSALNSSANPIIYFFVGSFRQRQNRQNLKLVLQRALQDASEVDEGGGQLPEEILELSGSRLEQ
RGS4 inh – RGS4 inhibitors, primary screen, cell-based, HEK293 M3R inducible RGS4, calcium flux; AID 463165, 2010; Fluo-4 calcium flux; hits give high values; triggered by carbachol at its EC20; 310,000 tested, 0.45% active; Regulator of G-protein signaling 4 (Homo sapiens), P49798; B-score at 10 µM;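 active = B-score, a plate-corrected calcium signal, over three deviations above library mean, with baseline fluorescence within five deviations of library mean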;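 note: RGS4 expression induced by doxycycline in cells with stable M3 receptor; B-score is computed from the integrated fluorescence ratio over baseline after carbachol; higher B-score means a larger calcium signal and so more RGS4 inhibition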
Target sequence (P49798 whole entry, looked up): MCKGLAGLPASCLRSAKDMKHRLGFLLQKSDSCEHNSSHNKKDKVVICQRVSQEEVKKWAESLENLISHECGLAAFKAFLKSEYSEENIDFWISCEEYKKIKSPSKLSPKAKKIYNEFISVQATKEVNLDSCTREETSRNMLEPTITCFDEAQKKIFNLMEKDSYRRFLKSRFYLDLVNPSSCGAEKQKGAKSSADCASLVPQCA
MrgX1 ag – agonists of human MrgX1 receptor, primary screen, HEK293 cells, Fluo-4 calcium flux | Mas-related G-protein coupled receptor member X1 (Homo sapiens), Q96LB2 | Fluo-4 calcium fluorescence, agonist mode; hits give high values | B-score at 10 µM | 310,000 tested, 0.44% active | AID 588627, 2011;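 active = calcium response B-score plate-corrected fluorescence ratio at least 3 library SD, with starting fluorescence B-score inside 5 SD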
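Material: MrgX1-expressing HEK293 cells / Dosing: compound as first of three additions / Incubation: overnight seeding, then 1 h dark dye loading / Signal: Fluo-4 NW calcium fluorescence / Evaluation: B-scored fluorescence response ratio / Benchmarks: positive and negative control wells on each plate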
MrgX1 antagonist – antagonists of human MrgX1 receptor, primary screen, HEK293 cells, Fluo-4 calcium flux | Mas-related G-protein coupled receptor member X1 (Homo sapiens), Q96LB2 | AID 588676, 2011 | 310,000 tested, 1.3% active | B-score at 10 µM | BAM8-22 antagonism; hits give low values;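 active = calcium-response B-score plate-corrected more than 3 library SD below zero, starting fluorescence within 5 deviations, no agonist response on first addition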;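 note: peak minus trough fluorescence over baseline after final BAM8-22 challenge near maximal dose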
MrgX1 antag conf – MrgX1 receptor antagonists, duplicate retest, confirmation, HEK293 cells, Fluo-4 calcium flux; 2,300 tested, 19% active; BAM8-22 calcium flux; hits give low values; remaining BAM8-22 calcium response % of control (hits give low values), % at 10 µM; AID 602420, 2012; shares compounds with MrgX1 antagonist;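 active = remaining agonist calcium response no higher than 100% minus 3 SD of agonist-only control wells, with starting fluorescence near control levels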;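 note: agonist BAM8-22 given at a near maximal EC90 to ECmax level; peak minus minimum fluorescence divided by baseline after agonist addition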
HEK293 Ca flux – nonspecific calcium signal in parental HEK293, confirmation, counter-screen for MrgX1 antagonist project, parental HEK293 cells, Fluo-4 calcium flux; Fluo-4 calcium fluorescence, FDSS; shares compounds with MrgX1 antagonist; fluorescence ratio F(max-min)/F0 at 10 µM; 4,000 tested, 2% active;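 active = duplicate-averaged calcium fluorescence ratio at least three times the standard deviation of buffer wells, a nonspecific response in parental cells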
HEK293 Ca counter – calcium response in parental HEK293 cells, primary screen, counter-screen for MrgX1 allosteric activator project, cell-based, Fluo-4 calcium flux, duplicate | shares compounds with MrgX1 antagonist | Fluo-4 fluorescence ratio; hits give high values | fluorescence ratio F(max-min)/F0 at 10 µM | AID 624114, 2012 | 4,000 tested, 0.4% active;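 active = calcium fluorescence ratio, averaged over duplicates, at least 3 SD of the buffer-well ratio, meaning a nonspecific response in receptor-free cells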;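 note: untransfected parental HEK293 lacking MrgX1 used as counterscreen for MrgX1 allosteric activators; fluorescence change taken during the second addition on a kinetic imager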
HEK293 Ca cntr2 – calcium response in parental HEK293 cells, primary screen, counter-screen for MrgX1 agonist project, cell-based, Fluo-4 calcium flux, duplicate, agonist mode | shares compounds with MrgX1 antagonist | Fluo-4 calcium fluorescence (FDSS); hits give high values | fluorescence ratio F(max-min)/F0 at 10 µM | 4,000 tested, 8.7% active;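 active = calcium fluorescence ratio at least three times the spread of buffer wells, meaning a non-specific response in parental cells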
Numbers without * were called inactive; i = inactive; nt = not tested or not shown. This is a sample that favours compounds with a hit; in the whole collection about 3.5% have one here.

SMILES | RGS4 act | MrgX1 PAM | RGS4 inh | MrgX1 ag | MrgX1 antagonist | MrgX1 antag conf | HEK293 Ca flux | HEK293 Ca counter | HEK293 Ca cntr2
Cc1oc(-c2ccccc2)nc1C(=O)Nc1nccs1 | i | i | i | i | -5.69* | i | i | i | i
CCCCN1CCN=C1Nc1ccccc1 | i | i | i | i | i | nt | nt | nt | nt
COc1ccc(CCNC(=O)c2cc3c(C)nccc3[nH]c2=O)cc1OC | i | i | i | i | i | nt | nt | nt | nt
Cc1ccc(OCc2csc(N)n2)cc1 | i | i | i | i | i | nt | nt | nt | nt
O=C(COc1ccccc1)Nc1nnc(-c2ccccc2Cl)o1 | i | i | i | i | -7.89* | i | i | i | i
CC(=O)N1c2ccc(S(=O)(=O)N3CCCC3)cc2CC1C(=O)Nc1cc(C)cc(C)c1 (stereo unspecified) | i | i | i | i | i | nt | nt | nt | nt
CCC1=NN2C(=N)/C(=C\c3ccc(OCc4cc(=O)n5nc(CC)sc5n4)c(OC)c3)C(=O)N=C2S1 | i | nt | i | nt | nt | nt | nt | nt | nt
CNC(=O)N(O)C1N(/N=C/c2cc(Br)ccc2O)C(=S)SC1(C)C (stereo unspecified) | i | i | i | i | i | nt | nt | nt | nt
Cc1ccc(C(=O)NCc2ccco2)cc1S(=O)(=O)N1CCCCC1 | i | i | i | i | -6.7* | i | i | i | i
Cc1oc(C)c(C(=O)O)c1C(=O)O | i | i | i | i | i | nt | nt | nt | nt
FC(F)C(F)(F)c1cc(-c2ccc(Cl)cc2)n[nH]1 | i | i | i | i | -6.71* | i | i | i | i
COc1ccc(OCC(=O)NNC(=O)c2ccc3c(=O)n4c(nc3c2)CCC4)cc1 | i | i | i | i | i | nt | nt | nt | nt
CC(OC(=O)CC1CCCCC1)C(=O)Nc1ccc(F)cc1 (stereo unspecified) | i | i | i | i | i | nt | nt | nt | nt
Cc1cc(C(=O)NC(C)c2ccccc2)c2cc(F)ccc2n1 (stereo unspecified) | i | i | i | i | -5.42* | i | i | i | i
COC(=O)C1=C(C)NC(=O)C1(Nc1ccc(Cl)cn1)C(F)(F)F (stereo unspecified) | i | i | i | i | -4.64* | i | i | i | i
COc1cc(C(=O)Oc2ccccc2)ccc1OCc1c(C)noc1C | i | i | i | i | -5.96* | i | i | i | i
CN(CC(=O)Nc1c(Cl)cccc1Cl)C(=O)c1ccc2nc[nH]c2c1 | i | i | i | i | -7.14* | 73.5%* | i | i | i
O=C(Nc1ccc(C(=O)O)cc1)Nc1ccc([N+](=O)[O-])cc1 | i | i | i | i | i | nt | nt | nt | nt
CCC(NC(=O)c1ccncc1)c1ccccc1 (stereo unspecified) | i | i | i | i | i | nt | nt | nt | nt
CCOC(=O)N1CCC(NC(=O)CS(=O)(=O)Cc2nc(-c3ccccc3C)oc2C)CC1 | i | i | i | i | -5.3* | i | i | i | i
COCCCNC(=O)C1CC(=O)N(C2CCCC2)C1 (stereo unspecified) | i | i | i | i | -4.81* | i | i | i | i
COC(=O)c1ccccc1NC(=O)c1ccc2c(c1)OCCCO2 | i | i | i | i | -10.3* | i | i | i | i
COc1cccc(Nc2nc(NCCO)nc(N3CCCC3)n2)c1 | i | i | i | i | i | nt | nt | nt | nt
Cc1ccc(C(C(=O)NCc2ccccc2)N(Cc2cccs2)C(=O)c2ccc3c(c2)OCCO3)cc1 (stereo unspecified) | i | i | i | i | i | nt | nt | nt | nt
COc1cc(NS(C)(=O)=O)ccc1Nc1c2ccccc2nc2ccccc12 | nt | i | nt | i | -6.74* | i | i | i | i
SMILES | RGS4 act | MrgX1 PAM | RGS4 inh | MrgX1 ag | MrgX1 antagonist | MrgX1 antag conf | HEK293 Ca flux | HEK293 Ca counter | HEK293 Ca cntr2
CCOC(=O)c1ccc(NC(=O)c2ccc(C)c(S(=O)(=O)N3CCOCC3)c2)cc1 | i | i | i | i | -10.9* | 21.3%* | i | i | i
O=C(Nc1ccc(Cl)cc1)c1ccc2c(=O)n3c(nc2c1)CCCCC3 | i | i | i | i | i | nt | nt | nt | nt
Cc1ccc(C)c(NS(=O)(=O)c2ccc3[nH]c(=O)oc3c2)c1 | i | i | i | i | -5.26* | i | i | i | i
Cc1cccc(NC(=O)CSc2nnc(CNC(=O)c3ccc(S(=O)(=O)N(C)C)cc3)n2-c2ccc(F)cc2)c1 | i | i | i | i | i | nt | nt | nt | nt
Cc1ccc(S(=O)(=O)O/N=C2\CCCc3ccccc32)cc1 | i | i | i | i | i | nt | nt | nt | nt
CCc1ccc(NC(=O)Cc2ccc(NC3=NC4CS(=O)(=O)CC4S3)cc2)cc1 (stereo unspecified) | i | i | i | i | -6.13* | i | i | i | i
Cc1nn(C)cc1CN(C)C(=O)c1nn2c(c1Cl)NC(c1cccs1)CC2C(F)(F)F (stereo unspecified) | i | i | i | i | -4.98* | 73.7%* | i | i | i
CCCCNC(=O)[C@H]1C[C@H]1[C@@H](O)[C@H](CO)NC(=O)[C@H](Cc1ccccc1)NC(=O)OC(C)(C)C | i | i | i | i | i | nt | nt | nt | nt
COc1ccc2oc(C(=O)OCC(=O)Nc3ccc(N4CCOCC4)cc3)c(C)c2c1 | i | i | i | i | -8.49* | i | i | i | i
O=C(COc1ccc(Cl)cc1)Nc1ccc2c(c1)C(=O)NC2=O | i | i | i | i | i | nt | nt | nt | nt
Cc1ccc(C(C)C)c(OCC(=O)N/N=C/c2cccn2C)c1 | i | i | i | i | i | nt | nt | nt | nt
